Source: ChEMBL document CHEMBL1122537, “Acidic furo[3,2-b]indoles. A new series of potent antiallergy agents” (J Med Chem, 1984)

Organism: Cavia porcellus
Assay: Compound was evaluated in vitro by SDT (Schultz-Dale Test) against isolated guinea pig lung strips repeatedly challenged with antigen in the presence of an antihistamine (H1); c = No activity at a concentration 30 uM
Assay type: functional
With `COc1c(-c2nn[nH]n2)oc2c3ccccc3n(C)c12` the IC50 was “No activity”.
For `COc1c(C(=O)O)oc2c3ccccc3n(C)c12`, the IC50 was “No activity”.

Organism: Cavia porcellus
Assay: Compound was evaluated in vitro by SDT (Schultz-Dale Test) against isolated guinea pig lung strips repeatedly challenged with antigen in the presence of an antihistamine (H1) at a concentration […].
Assay type: functional
Method in brief: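 Lung strips in Tyrode's pH 7.4, 37 °C, with mepyramine 1 µM, at 300 mg base-line tension. Drug in 0.2% NaHCO3 is added 15 min before the ovalbumin bolus. Percent inhibition is taken against the tissue's prior control contraction, usually on four or more tissues. IC50 by linear regression.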
With `CC(C)NCC(O)c1ccc(O)c(O)c1` (stereo unspecified) [ISOPROTERENOL] the IC50 was 0.15 nM.

Organism: Cavia porcellus
Assay: Compound was evaluated in vitro by SDT (Schultz-Dale Test) against isolated guinea pig lung strips repeatedly challenged with antigen in the presence of an antihistamine (H1); b = No activity at a concentration 30 uM
Assay type: functional
`COC(=O)c1oc2c3ccccc3n(-c3ccccc3)c2c1OC` was tested, and the inhibition was “No activity”.

Organism: Cavia porcellus
Assay: In vitro Schultz-Dale Test against isolated guinea pig lung strips repeatedly challenged with antigen in the presence of an antihistamine (H1) at a concentration 30 uM.
Assay type: functional
Work on `CCOc1c(-c2nn[nH]n2)oc2c3cc(OC)ccc3n(-c3ccccc3)c12` yielded an IC50 of 1700 nM.
`CCOc1c(C(=O)O)oc2c3cc(OC)ccc3n(-c3ccccc3)c12` gave an IC50 of 4300 nM.
`CCCc1c(OCC(O)COc2ccc3c(=O)cc(C(=O)O)oc3c2CCC)ccc(C(C)=O)c1O` (stereo unspecified) [FPL-55712] was tested, and the IC50 was 2400 nM.
Work on `COc1c(C(=O)O)oc2c3ccccc3n(-c3ccccc3)c12` yielded an IC50 of 4600 nM.
`CCCc1c2c(c(O)c3c(=O)cc(C(=O)O)oc13)CCCC2` [PROXICROMIL] gave an IC50 of 6300 nM.
`COc1ccc2c(c1)c1oc(C(=O)O)c(OC)c1n2-c1ccccc1` showed an IC50 of 2800 nM.
`COc1ccc2c(c1)c1oc(-c3nn[nH]n3)c(OC)c1n2-c1ccccc1` was tested, and the IC50 was 1500 nM.
Compound `CCOc1c(C(=O)Nc2nn[nH]n2)oc2c3cc(OC)ccc3n(-c3ccccc3)c12` has an IC50 of 2200 nM.
Work on `CC(C)Oc1c(C(=O)O)oc2c3ccccc3n(-c3ccccc3)c12` yielded an IC50 of 3700 nM.
`COc1c(C(=O)Nc2nn[nH]n2)oc2c3ccccc3n(-c3ccccc3)c12` gave an IC50 of 500 nM.
Compound `COc1c(-c2nn[nH]n2)oc2c3ccccc3n(-c3ccccc3)c12` has an IC50 of 2900 nM.
Compound `CC(C)Oc1c(C(=O)Nc2nn[nH]n2)oc2c3ccccc3n(-c3ccccc3)c12` has an IC50 of 60 nM.
Work on `CCOc1c(C(=O)Nc2nn[nH]n2)oc2c3ccccc3n(-c3ccccc3)c12` yielded an IC50 of 200 nM.
In the case of `COc1ccc2c(c1)c1oc(C(=O)Nc3nn[nH]n3)c(OC)c1n2-c1ccccc1`, the IC50 is reported as 900 nM.
Work on `COc1c(C(=O)Nc2nn[nH]n2)oc2c3ccccc3n(C)c12` yielded an IC50 of 21600 nM.
`COc1ccc2c(c1)c1oc(C(=O)Nc3nn[nH]n3)c(OC(C)C)c1n2-c1ccccc1` was tested, and the IC50 was 2800 nM.
Compound `CCOc1c(-c2nn[nH]n2)oc2c3ccccc3n(-c3ccccc3)c12` has an IC50 of 3200 nM.
With `CCOc1c(C(=O)O)oc2c3ccccc3n(-c3ccccc3)c12` the IC50 was 3200 nM.

Organism: Cavia porcellus
Assay: Compound was evaluated in vitro by SDT (Schultz-Dale Test) against isolated guinea pig lung strips repeatedly challenged with antigen in the presence of an antihistamine (H1) at a concentration 30 uM; i = No significant activity at 1.0 uM
Assay type: functional
`CCCCCCCCCOc1c(C(=O)Nc2nn[nH]n2)oc2c3ccccc3n(-c3ccccc3)c12` was tested, and the IC50 was “No significant activity”.

Organism: Cavia porcellus
Assay: Compound was evaluated in vitro by SDT (Schultz-Dale Test) against isolated guinea pig lung strips repeatedly challenged with antigen in the presence of an antihistamine (H1) at a concentration 10 uM
Assay type: functional
In the case of `O=C(O)c1cc2c(o1)c1ccccc1n2-c1ccccc1`, the inhibition at 10 µM is reported as 33%.
In the case of `CCOc1c(C(=O)OC)oc2c3cc(OC)ccc3n(-c3ccccc3)c12`, the inhibition at 10 µM is reported as 24%.
`COC(=O)c1oc2c3cc(OC)ccc3n(-c3ccccc3)c2c1OC` showed an inhibition at 10 µM of 23%.
